From PubChem BioAssay come the findings set out here.

Calls of active or inactive are those of the source.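 The calls were made as follows, unless noted: active = viability at or under a set limit in both replicates, limit being median viability minus 3 SD (cut at about 48% in these data, passing the limit was not always enough); inconclusive = at or under the limit in just one replicate; inactive = at or above the limit in both replicates.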

The nature of experiment [1]: Her2 expression decrease, cell viability multiplex – SKBR3 breast tumor cells, AlphaScreen, ATP viability, primary screen (AID 461;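 active = Her2 level under about 52% in both replicate screens, with viability over 70% of control, limit read from the data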;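 as to Her2 level: lower value means less Her2 protein in the cells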;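 as to viability: percent of carrier control wells set as 100% viability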). As to conditions: SKBR3 Her2 protein level, 18-24 h, measured here: SKBR3 viability, ATP luminescence, at 10 µM. Background: In Alpha technology, singlet oxygen from a donor bead excites a nearby acceptor bead.
Experiment [2] addresses Receptor tyrosine-protein kinase erbB-2 (Homo sapiens) (UniProt P04626). The description is as above. The note with it: 18-24 h, at 10 µM, stronger effect = lower value.
Experiment [3] is described as follows: reduced viability of SK-BR-3 breast cancer cells – cell-based, 24 h, human, pilot screen (AID 572;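 active = viability at or below 10% of carrier control in both of two separate runs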;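 also: compound exposure lasted between 18 and 24 h rather than exactly 24 h; 100% = carrier-treated control wells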). As to conditions: SK-BR-3 viability, CellTiter-Glo luminescence, at 10 µM, stronger effect = lower value.
The nature of experiment [4]: HUVEC growth inhibition – cell-based, human, primary screen (AID 575;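 active = viability at or below 30% in both replicate assays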;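 also: 100% = median of untreated cell wells with 0.1% DMSO on each plate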). The note with it: HUVEC proliferation, CellTiter-Glo luminescence, 72 h; at 10 µM; stronger effect = lower value. The essentials:
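Assay system: Primary human umbilical vein endothelial cells | Quantity: 1250 cells per well | Medium: Supplemented EBM, 2% fetal bovine serum | Detection: CellTiter-Glo luminescence measuring cellular ATP | Read-out: % viability vs DMSO wells | Plate: Collagen-coated 384-well format | Times: 72 h exposure, 37 °C, 5% CO2, 30 min RT equilibration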
(In ATP-based viability assays light output follows the ATP content of the culture.)

The nature of experiment [5]: H69AR cell proliferation blockers – human, duplicate replicates, primary screen (AID 580).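 Also: 100% = mean luminescence of untreated wells and 0% = no signal.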 The note with it: H69AR lung tumor cells viability, ATP luminescence, 72 h; at 10 µM; stronger effect = lower value.
Experiment [6] in a line: MRP1 drug-resistance reversers in H69AR cells – cell-based, doxorubicin co-treatment, pilot screen (AID 601;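 active = viability loss from added drug above about 55%, and viability with drug at most 40%, in both replicates, limit read from the data, passing the limit was not always enough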). As to conditions: CellTiter-Glo, 72 h, at 10 µM; for differential viability (reversal): stronger effect = higher value.
Experiment [7] is described as follows: yeast transport mutant growth inhibition pilot in 384-well plates, post-Golgi transport modulator project (AID 636; in the data active = inhibition above about 31%). The note with it: absorbance 615 nm, about 18 h, stronger effect = higher value.
A short description of experiment [8]: growth suppression of yeast trafficking mutant, preliminary HTS, modulators of trafficking downstream of Golgi apparatus project, 1536-format plate, OD 615 nm (AID 637; in the data active = inhibition above about 30%). The note with it: yeast transport mutant growth, absorbance 615 nm, 18 h; stronger effect = higher value.
[9] abbreviates: H69AR cells + 2 uM doxorubicin, measured here: viability with 2 uM doxorubicin, stronger effect = lower value.
Setting [10] is: H69AR cells, compound alone cytotoxicity.

Sequence of Receptor tyrosine-protein kinase erbB-2 (Homo sapiens) (P04626 whole entry, looked up): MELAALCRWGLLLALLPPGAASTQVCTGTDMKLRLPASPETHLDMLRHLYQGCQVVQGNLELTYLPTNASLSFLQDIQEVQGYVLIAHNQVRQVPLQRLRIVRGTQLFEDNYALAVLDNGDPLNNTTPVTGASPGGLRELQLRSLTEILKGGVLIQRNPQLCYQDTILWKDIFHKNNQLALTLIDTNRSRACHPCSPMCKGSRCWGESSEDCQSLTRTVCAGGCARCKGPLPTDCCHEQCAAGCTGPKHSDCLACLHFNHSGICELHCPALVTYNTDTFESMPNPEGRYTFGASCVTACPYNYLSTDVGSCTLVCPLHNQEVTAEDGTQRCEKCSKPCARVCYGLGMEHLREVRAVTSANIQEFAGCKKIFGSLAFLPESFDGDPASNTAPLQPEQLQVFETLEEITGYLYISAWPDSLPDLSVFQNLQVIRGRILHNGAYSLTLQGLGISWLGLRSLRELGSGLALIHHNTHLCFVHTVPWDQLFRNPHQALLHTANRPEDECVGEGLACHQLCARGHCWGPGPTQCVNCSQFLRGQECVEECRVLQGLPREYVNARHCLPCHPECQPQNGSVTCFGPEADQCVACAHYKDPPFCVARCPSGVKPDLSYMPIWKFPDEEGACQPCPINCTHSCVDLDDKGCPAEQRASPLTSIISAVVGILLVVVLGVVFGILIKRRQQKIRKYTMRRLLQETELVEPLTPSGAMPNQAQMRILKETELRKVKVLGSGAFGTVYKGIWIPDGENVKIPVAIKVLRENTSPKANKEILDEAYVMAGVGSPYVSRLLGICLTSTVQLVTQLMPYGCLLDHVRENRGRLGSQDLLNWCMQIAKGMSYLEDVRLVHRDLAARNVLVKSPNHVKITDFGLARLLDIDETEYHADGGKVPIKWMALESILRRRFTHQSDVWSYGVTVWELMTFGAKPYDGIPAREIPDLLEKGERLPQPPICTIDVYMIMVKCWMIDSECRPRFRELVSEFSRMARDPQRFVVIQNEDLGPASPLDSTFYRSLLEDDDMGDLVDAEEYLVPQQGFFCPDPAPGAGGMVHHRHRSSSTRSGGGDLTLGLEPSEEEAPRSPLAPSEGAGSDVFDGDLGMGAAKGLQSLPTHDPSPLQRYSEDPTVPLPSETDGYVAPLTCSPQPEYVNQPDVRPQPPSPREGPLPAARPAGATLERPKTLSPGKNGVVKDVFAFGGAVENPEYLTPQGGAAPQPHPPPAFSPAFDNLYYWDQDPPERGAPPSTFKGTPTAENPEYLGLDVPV

In the case of `CCS(=O)(=O)N1CCCC(c2nc(-c3cccc(OC)c3)no2)C1` (stereo not given), the viability – broadly, a read-out of living cells in per cent, often relative to untreated cells – in experiment [1] is 100%; in experiment [3], 100% (inactive); in experiment [4], 96.7% (inactive); in experiment [5] it was 92.7% (inactive); in experiment [6] (setting [9]) it was 92.2%; in experiment [6] (setting [10]), 92.7%. Besides, the Her2 level in experiment [2] was 110% (inactive). For the same compound, the differential viability (reversal) in experiment [6] (H69AR cells + 2 uM doxorubicin) was 0.525% (inactive). In addition, the inhibition (in general, the change of the read-out against control, counted positive when it falls) in experiment [7] was -3.84% (inactive); in experiment [8] it was -2.7% (inactive).
Regarding `Cc1ccc(OCC(=O)NCCN2CCCC2)cc1`, the viability in experiment [1] was 97.5%; in experiment [3], 97.5% (inactive); in experiment [4], 86% (inactive); in experiment [5], 95.9% (inactive); in experiment [6] (setting [9]), 86.4%; in experiment [6] (setting [10]) it was 95.9%. Also, the Her2 level in experiment [2] was 84.5% (inactive). In addition, the differential viability (reversal) in experiment [6] (H69AR cells + 2 uM doxorubicin) was 9.56% (inactive). In addition, the figures for the inhibition in experiment [7] and in experiment [8] were -6.8% (inactive) and 2.3% (inactive), respectively.
As to `COc1ccc(C2=Nn3c(nnc3-c3cccnc3)SC2)cc1`, the viability was 83.5% in experiment [1]; 83.5% (inactive) in experiment [3]; 97.1% (inactive) in experiment [4]; 64.7% (inactive) in experiment [5]; 81.2% in experiment [6] (setting [9]); 64.7% in experiment [6] (setting [10]). The Her2 level in experiment [2] was 93.5% (inactive). For the same compound, in experiment [6] (H69AR cells + 2 uM doxorubicin), the differential viability (reversal) is -16.5% (inactive). Further, the inhibition was -6.32% (inactive) in experiment [7] and 0.48% (inactive) in experiment [8].
With `COCCOC(=O)C1=C(C)Nc2ncnn2C1c1ccc(F)cc1` (stereo not given), the viability is 90% in experiment [1]; 90% (inactive) in experiment [3]; 103% (inactive) in experiment [4]; 85.8% (inactive) in experiment [5]; 82% in experiment [6] (setting [9]); 85.8% in experiment [6] (setting [10]). Also, the Her2 level in experiment [2] was 87.5% (inactive). Further, in experiment [6] (H69AR cells + 2 uM doxorubicin), the differential viability (reversal) was 3.85% (inactive). The figures for the inhibition in experiment [7] and in experiment [8] were -3.6% (inactive) and -1.48% (inactive), respectively.
As to `Cc1ccc(S(=O)(=O)n2nc(OC(=O)c3ccco3)cc2N)cc1`, the viability in experiment [1] is 92.5%; in experiment [3], 92.5% (inactive); in experiment [4], 96.4% (inactive); in experiment [5], 88.8% (inactive); in experiment [6] (setting [9]), 84%; in experiment [6] (setting [10]), 88.8%. For the same compound, in experiment [2], the Her2 level is 106% (inactive). Also, in experiment [6] (H69AR cells + 2 uM doxorubicin), the differential viability (reversal) was 4.73% (inactive). The inhibition was -6.32% (inactive) in experiment [7] and -1.45% (inactive) in experiment [8].
Turning to `CN(C)c1ccc2c(c1)OC(N)=C(C#N)C2c1cccc(F)c1` (stereo not given), the viability in experiment [1] is 92%; in experiment [3] it was 92% (inactive); in experiment [4], 17.2% (active); in experiment [5], 34.7% (active); in experiment [6] (setting [9]) it was 75.7%; in experiment [6] (setting [10]), 34.7%. Besides, in experiment [2], the Her2 level was 90.5% (inactive). For the same compound, in experiment [6] (H69AR cells + 2 uM doxorubicin), the differential viability (reversal) is -41% (inactive). Also, the inhibition in experiment [7] was -3.24% (inactive); in experiment [8] it was 4.75% (inactive).
Consider `O=C1NC(c2cccs2)Nc2ccccc21` (stereo not given), for which the viability in experiment [1] was 107%; in experiment [3], 107% (inactive); in experiment [4], 111% (inactive); in experiment [5] it was 86.7% (inactive); in experiment [6] (setting [9]), 91.4%; in experiment [6] (setting [10]), 86.7%. Also, the Her2 level in experiment [2] is 86.5% (inactive). In experiment [6] (H69AR cells + 2 uM doxorubicin), the differential viability (reversal) was -4.77% (inactive). Also, the inhibition in experiment [7] was -8.03% (inactive); in experiment [8], -9.52% (inactive).
For the compound `CC(C)C1Cc2c(C#N)c(N)sc(=S)c2CO1` (stereo not given), the viability was 85% in experiment [1]; 85% (inactive) in experiment [3]; 64.2% (inactive) in experiment [4]; 93.9% (inactive) in experiment [5]; 96.2% in experiment [6] (setting [9]); 93.9% in experiment [6] (setting [10]). Also, the Her2 level in experiment [2] is 108% (inactive). Also, the differential viability (reversal) in experiment [6] (H69AR cells + 2 uM doxorubicin) was -2.34% (inactive). Further, the inhibition is -4.03% (inactive) in experiment [7] and -2.13% (inactive) in experiment [8].
With `Cc1cc(O)c(C(C)C)cc1N=C1CSC(=O)N1`, the viability in experiment [1] was 89%; in experiment [3], 89% (inactive); in experiment [4], 95.3% (inactive); in experiment [5] it was 87.7% (inactive); in experiment [6] (setting [9]), 86%; in experiment [6] (setting [10]), 87.7%. In addition, the Her2 level in experiment [2] was 78.5% (inactive). In experiment [6] (H69AR cells + 2 uM doxorubicin), the differential viability (reversal) is 1.7% (inactive). Also, the inhibition in experiment [7] was -2.11% (inactive); in experiment [8] it was -1.82% (inactive).
With `Cc1ccccc1-c1nc(CN2CCC(C(=O)NCCCN3CCOCC3)CC2)c(C)o1`, the viability was 86.5% in experiment [1]; 86.5% (inactive) in experiment [3]; 74% (inactive) in experiment [4]; 97.2% (inactive) in experiment [5]; 91.9% in experiment [6] (setting [9]); 97.2% in experiment [6] (setting [10]). In addition, the Her2 level in experiment [2] is 107% (inactive). For the same compound, in experiment [6] (H69AR cells + 2 uM doxorubicin), the differential viability (reversal) is 5.29% (inactive). In addition, the inhibition in experiment [7] was 1.58% (inactive); in experiment [8], -4.29% (inactive).
On to `CC1CCCC(C(=O)OCc2ccccc2)N1` (stereo not given), for which the viability in experiment [1] was 119%; in experiment [3], 119% (inactive); in experiment [4] it was 102% (inactive); in experiment [5] it was 97.2% (inactive); in experiment [6] (setting [9]), 91%; in experiment [6] (setting [10]), 97.2%. In experiment [2], the Her2 level is 94% (inactive). Also, the differential viability (reversal) in experiment [6] (H69AR cells + 2 uM doxorubicin) is 6.15% (inactive). Also, the inhibition was -2.63% (inactive) in experiment [7] and -1.11% (inactive) in experiment [8].
As to `CCOc1cc(NC(=O)c2ccco2)c(OCC)cc1NC(=O)Cc1cccc(OC)c1`, the viability in experiment [1] is 107%; in experiment [3], 107% (inactive); in experiment [4] it was 61.2% (inactive); in experiment [5], 86.7% (inactive); in experiment [6] (setting [9]), 86.7%; in experiment [6] (setting [10]), 86.7%. In experiment [2], the Her2 level was 99.5% (inactive). The differential viability (reversal) in experiment [6] (H69AR cells + 2 uM doxorubicin) is -0.055% (inactive). In addition, the inhibition is 0.68% (inactive) in experiment [7] and -6.39% (inactive) in experiment [8].
For the compound `Cc1ccc(Cn2c(SCC(C)C)nc3c2c(=O)n(C)c(=O)n3C)cc1`, the viability in experiment [1] was 84.5%; in experiment [3], 84.5% (inactive); in experiment [4] it was 62.2% (inactive); in experiment [5], 77.5% (inactive); in experiment [6] (setting [9]) it was 90.1%; in experiment [6] (setting [10]), 77.5%. Further, the Her2 level in experiment [2] is 75.5% (inactive). Further, the differential viability (reversal) in experiment [6] (H69AR cells + 2 uM doxorubicin) was -12.6% (inactive). The inhibition in experiment [7] is -1.84% (inactive); in experiment [8], 9.34% (inactive).
In the case of `CSCCC(C(=O)Nc1ccc2c(c1)OCO2)N1C(=O)c2ccccc2C1=O` (stereo not given), the viability in experiment [1] is 91%; in experiment [3], 91% (inactive); in experiment [4], 88.1% (inactive); in experiment [5], 96.4% (inactive); in experiment [6] (setting [9]), 92%; in experiment [6] (setting [10]), 96.4%. The Her2 level in experiment [2] was 79% (inactive). Further, the differential viability (reversal) in experiment [6] (H69AR cells + 2 uM doxorubicin) was 4.44% (inactive). The inhibition was -1.3% (inactive) in experiment [7] and -1.43% (inactive) in experiment [8].
